{"source": "ChEMBL document CHEMBL4406830", "about": "“Galloyl esters of trans-stilbenes are inhibitors of FASN with anticancer activity on non-small cell lung cancer cells” (Eur J Med Chem, 2019)", "key": {"[1]": {"system": "NCI-H1650", "assay": "Antiproliferative activity against human NCI-H1650 cells expressing FASN assessed as reduction in cell viability after 72 hrs by MTS assay", "assay_type": "functional, cell-based", "details": "NCI-H1650, 72 h", "in_short": "(§1)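 ATCC-sourced cells. H1299, H1650, H1703 and PC-9 were grown in RPMI 1640 with 10% FBS. A549 was grown in high-glucose DMEM with 10% FBS and 1 mM pyruvate. SAEC was grown in BEGM. Cells were seeded at 3 × 10^3 per well (H1650 3.5 × 10^3) and left to attach overnight. Serial dilutions from DMSO stocks were added, 0.1% DMSO final, for 72 h at 37 °C, 5% CO2. Medium was replaced, MTS added, and A490 read after 2 h. IC50 was taken from % viability versus log concentration, 3 experiments.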"}, "[2]": {"system": "NCI-H1299", "assay": "Antiproliferative activity against human NCI-H1299 cells expressing FASN assessed as reduction in cell viability after 72 hrs by MTS assay", "assay_type": "functional, cell-based", "details": "NCI-H1299, 72 h", "in_short": "as §1"}, "[3]": {"system": "NCI-H1703", "assay": "Antiproliferative activity against human NCI-H1703 cells expressing FASN assessed as reduction in cell viability after 72 hrs by MTS assay", "assay_type": "functional, cell-based", "details": "NCI-H1703, 72 h", "in_short": "as §1"}, "[4]": {"system": "NCI-H1703", "assay": "Antiproliferative activity against human NCI-H1703 cells expressing FASN assessed as growth inhibition at 25 uM after 72 hrs by MTS assay relative to control", "assay_type": "functional", "details": "NCI-H1703, 72 h", "in_short": "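H1703 cells were treated with a single 25 µM concentration for 72 h. Viability was measured by MTS at 490 nm, with 0.1% DMSO and media-only correction, relative to untreated control. Mean ± SD of n = 3 independent determinations, unpaired t test against control.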"}, "[5]": {"assay": "Kinetic solubility of the compound in universal buffer at pH 7.4 measured at 25 degC after 24 hrs by UV/Visible spectroscopic analysis", "assay_type": "physicochemical", "details": "read-out: Kinetic_solubility"}}}
{"smiles": "O=C(Oc1ccc(/C=C/c2cccc(OC(=O)c3ccc(O)cc3)c2)cc1)c1ccc(O)cc1", "values": [{"measurement": "IC50", "setting": "[1]", "result": 40.2, "unit": "µM"}, {"measurement": "IC50", "setting": "[2]", "result": 37.2, "unit": "µM"}, {"measurement": "IC50", "setting": "[3]", "result": 17.2, "unit": "µM"}, {"measurement": "inhibition at 25 µM", "setting": "[4]", "result": "> 50", "unit": "%"}]}
{"smiles": "O=C(Oc1ccc(-c2ccc(OC(=O)c3cc(O)c(O)c(O)c3)cc2)cc1)c1cc(O)c(O)c(O)c1", "values": [{"measurement": "solubility kinetic at 24 h", "setting": "[5]", "result": 0.4, "unit": "µM"}, {"measurement": "IC50", "setting": "[1]", "result": 7.4, "unit": "µM"}, {"measurement": "IC50", "setting": "[2]", "result": 4.2, "unit": "µM"}, {"measurement": "IC50", "setting": "[3]", "result": 5.8, "unit": "µM"}]}
{"smiles": "O=C(Oc1ccc(-c2cccc3ccccc23)cc1)c1cc(O)c(O)c(O)c1", "values": [{"measurement": "inhibition at 25 µM", "setting": "[4]", "result": "< 50", "unit": "%"}]}
{"smiles": "COc1cc(C(=O)Oc2ccc(/C=C/c3ccccc3)cc2)cc(OC)c1OC", "values": [{"measurement": "inhibition at 25 µM", "setting": "[4]", "result": "< 50", "unit": "%"}]}
{"smiles": "O=C(Oc1ccccc1Cc1ccccc1OC(=O)c1cc(O)c(O)c(O)c1)c1cc(O)c(O)c(O)c1", "values": [{"measurement": "IC50", "setting": "[1]", "result": 122, "unit": "µM"}, {"measurement": "IC50", "setting": "[2]", "result": 25.9, "unit": "µM"}, {"measurement": "IC50", "setting": "[3]", "result": 39.3, "unit": "µM"}, {"measurement": "inhibition at 25 µM", "setting": "[4]", "result": "> 50", "unit": "%"}]}
{"smiles": "O=C(Oc1cccc2c1CCCC2OC(=O)c1cc(O)c(O)c(O)c1)c1cc(O)c(O)c(O)c1", "note": "(stereo not drawn)", "values": [{"measurement": "IC50", "setting": "[1]", "result": 36, "unit": "µM"}, {"measurement": "IC50", "setting": "[2]", "result": 10.2, "unit": "µM"}, {"measurement": "IC50", "setting": "[3]", "result": 6.5, "unit": "µM"}, {"measurement": "inhibition at 25 µM", "setting": "[4]", "result": "> 50", "unit": "%"}]}
